According to PubChem BioAssay AID1899 (The Scripps Research Institute Molecular Screening Center, 2009):
Out of some 300,000 compounds screened, about 1,000 (0.33%) were called active. The sample holds actives, similar compounds and a random draw of the others, so the mix is not that of the screen.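 Rule for the calls: active = inhibition above the mean of all tested compounds plus 3 SD, set per screening campaign (cut at about 45% in these data); inactive = the rest.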

test system: HCV core protein (residues 1-106) dimerization; assay: blockers of core106 self-association – biochemical, TR-FRET, high-throughput, primary screen (AID 1899); conditions: TR-FRET GST/Flag-core106 dimerization, 1536-well; at 5 µM; stronger effect = higher value
How it was run: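 assay system = GST-tagged and Flag-tagged HCV core protein residues 1-106 | controls = unlabelled core106 and no-GST-core106 wells | incubation = compound-protein-antibody incubation 4 h at 22.5 °C | probe or stimulus = Eu donor and XL665 acceptor anti-tag antibodies | read-out = % inhibition based on acceptor/donor emission ratio | signal = TR-FRET 671 and 617 nm emission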

inhibition, inactive:
Cc1ccc(CN(N=Nc2nonc2N)c2nonc2N)c(C)c1 0.98%
CN(C(=O)COC(=O)c1nc(Cl)ccc1Cl)C1CCS(=O)(=O)C1 (stereo unspecified) 5.01%
CCc1ccc(NC(=O)Cn2ncn3c(cc4ccccc43)c2=O)cc1 13%
O=C(Cc1ccc(S(=O)(=O)N2CCOCC2)s1)NCCC(c1ccccc1)c1ccccc1 44.1%
O=C(N=C1SC2CS(=O)(=O)CC2N1c1cc(Cl)ccc1Cl)C1CC1 (stereo unspecified) -2.57%
Cc1cc2nc3c(=O)n(Cc4ccccc4)c(=O)[nH]c3nc2cc1N 7.8%
CCOC(=O)CSc1nc2ccc(C)cc2n2cnnc12 -1.27%
CC(C)=CCc1c(O)c(CC=C(C)C)c2occ(-c3ccc(O)cc3)c(=O)c2c1O -3.16%
O=C(Nc1ccc(-n2ccnc2P(=O)(O)c2ccccc2)cc1)c1ccccc1Br 3.36%
CCC(c1nnnn1Cc1ccccc1)N(Cc1cc2cc(OC)ccc2[nH]c1=O)CC1CCCO1 (stereo unspecified) 9.57%
O=C(Cc1coc2ccc3ccccc3c12)NCc1cccs1 10.5%
O=C(CCCN1C(=O)/C(=C/c2ccccc2)SC1=S)Nc1ccc(O)cc1 0.73%
COc1ccc(NC(=O)c2ccccc2CC[N+](=O)[O-])cc1 1.6%
COc1cccc(NC(=O)c2ccccc2N(Cc2ccccc2)S(C)(=O)=O)c1 1.86%
CC1CCCN(c2ccc(C(=O)NCCc3ccccc3)cn2)C1 (stereo unspecified) -2.49%
CC(C)(C)n1nnnc1C(c1ccccc1F)N1CCN(C(=O)c2ccco2)CC1 (stereo unspecified) -2.83%
COc1ccc2nc(SCc3ccccc3)nc(C)c2c1 -8.86%
Cc1ccc(C(=O)c2c(NC(=O)c3ccncc3)sc3c2CCCC3)cc1 -2.83%
Cc1c(C(=O)N/N=C/c2ccccc2)[nH]c2c([N+](=O)[O-])cccc12 2.99%
N#C/C(=C\c1ccc(-c2cccc([N+](=O)[O-])c2)o1)C(=O)NCCN1CCOCC1 -14.4%

inhibition, active:
N#Cc1ccccc1CN1C(=O)S/C(=C/c2cccn2-c2cccc(C(=O)O)c2)C1=O 74.2%
CCOc1ccc(NC(=S)NC(=O)/C=C/c2ccc(OC)cc2)c([N+](=O)[O-])c1 47.8%
O=C(NCc1cccs1)c1cc(-c2ccccn2)nc2ccc(Br)cc12 49.3%
C=CCN1C=C2C(=O)C(C)(OC(=O)CCc3ccccc3)C(=O)C=C2C=C1c1ccc(C#N)cc1 (stereo unspecified) 49%
CN(C(=O)COC(=O)c1cc(-c2ccco2)nc2ccccc12)C1CCS(=O)(=O)C1 (stereo unspecified) 77.2%
Cc1ccc(-c2cc(C(=O)N/N=C/C=C/c3ccco3)c3ccccc3n2)cc1C 68.2%
